Data from ChEMBL document CHEMBL1133558, “Structural determinants of AMPA agonist activity in analogues of 2-amino-3-(3-carboxy-5-methyl-4-isoxazolyl)propionic acid: synthesis and pharmacology” (J Med Chem, 2000).
pEC50, pIC50: −log10 of the molar value.

Columns and labels:
[1] = target: T1, Glutamate receptor ionotropic, AMPA (Rattus norvegicus, UniProt P19490+P19491+P19492+P19493); test: Agonistic activity electrophysiologically against AMPA using rat cortical wedge preparation; assay type: functional
[2] = target: T1, Glutamate receptor ionotropic, AMPA; test: Inhibition of [3H]AMPA binding to rat brain membranes.; assay type: cell membranes, Membrane
[3] = target: Glutamate receptor ionotropic, kainate; test: Inhibition of [3H]-Kainic acid binding to rat brain membranes.; assay type: cell membranes, Membrane
Glutamate NMDA receptor [4] = test: Inhibition of [3H]CPP binding to rat brain membranes.; assay type: cell membranes, Membrane
Glutamate NMDA receptor [5] = test: Tested in vitro for the antagonistic activity electrophysiologically against NMDA using rat cortical wedge preparation; assay type: functional
How it was run: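 Rat cortical wedge preparation. The cortex was superfused with Mg²⁺-free Krebs buffer and the corpus callosum with Mg²⁺- and Ca²⁺-free Krebs buffer, at 25 °C. Compounds were added to the cortical superfusate, and the potential difference between the electrodes was recorded on a chart recorder.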

[6] = target: Glutamate receptor ionotropic, NMDA (Rattus norvegicus); test: Tested in vitro for the antagonistic activity electrophysiologically against NMDA using rat cortical wedge preparation

## COc1noc(C(=O)O)c1CC(N)C(=O)O (centres undefined)
[1]
  pEC50: 5.92
[2]
  pIC50: 6.96
[3]
  pIC50: < 4.00
Glutamate NMDA receptor [4]
  pIC50: < 4.00

## NC(Cc1c(C(=O)O)on(Cc2ccccc2)c1=O)C(=O)O (centres undefined)
[2]
  pIC50: < 4.00
[3]
  pIC50: < 4.00
Glutamate NMDA receptor [4]
  pIC50: < 4.00
Glutamate NMDA receptor [5]
  pIC50: 3.15

## Cn1oc(C(=O)O)c(CC(N)C(=O)O)c1=O (centres undefined)
[1]
  pEC50: < 3.00
[2]
  pIC50: < 4.00
[3]
  pIC50: < 4.00
Glutamate NMDA receptor [4]
  pIC50: < 4.00

## CCCCCOc1noc(C(=O)O)c1CC(N)C(=O)O (centres undefined)
[1]
  pEC50: 3.00
[2]
  pIC50: < 4.00
[3]
  pIC50: < 4.00
Glutamate NMDA receptor [4]
  pIC50: < 4.00

## C=CCOc1noc(C(=O)O)c1CC(N)C(=O)O (centres undefined)
[1]
  pEC50: 4.40
[2]
  pIC50: 5.14
[3]
  pIC50: < 4.00
Glutamate NMDA receptor [4]
  pIC50: < 4.00

## NC(Cc1c(OCc2ccccc2)noc1C(=O)O)C(=O)O (centres undefined)
[1]
  pEC50: < 3.00
[2]
  pIC50: < 4.00
[3]
  pIC50: < 4.00
Glutamate NMDA receptor [4]
  pIC50: < 4.00

## C/C=C/COc1noc(C(=O)O)c1CC(N)C(=O)O (centres undefined)
[1]
  pEC50: 3.30
[2]
  pIC50: < 4.00
[3]
  pIC50: < 4.00
Glutamate NMDA receptor [4]
  pIC50: < 4.00

## CCOc1noc(-c2nc[nH]n2)c1CC(N)C(=O)O (centres undefined)
[1]
  pEC50: < 4.00
[2]
  pIC50: < 4.00
[3]
  pIC50: < 4.00
Glutamate NMDA receptor [4]
  pIC50: < 4.00

## CCCCOc1noc(C(=O)O)c1CC(N)C(=O)O (centres undefined)
[1]
  pEC50: 3.39
[2]
  pIC50: < 4.00
[3]
  pIC50: < 4.00
Glutamate NMDA receptor [4]
  pIC50: < 4.00

## CC(C)Oc1noc(C(=O)O)c1CC(N)C(=O)O (centres undefined)
[1]
  pEC50: 4.43
[2]
  pIC50: 5.26
[3]
  pIC50: < 4.00
Glutamate NMDA receptor [4]
  pIC50: < 4.00

## NC(Cc1c(O)noc1C(=O)O)C(=O)O (centres undefined)
[1]
  pEC50: < 3.00
[2]
  pIC50: < 4.00
[3]
  pIC50: < 4.00
Glutamate NMDA receptor [4]
  pIC50: < 4.00

## CCOc1noc(C(=O)O)c1CC(N)C(=O)O (centres undefined)
[1]
  pEC50: 5.32
[2]
  pIC50: 6.00
[3]
  pIC50: < 4.00
Glutamate NMDA receptor [4]
  pIC50: < 4.00

## CCOc1noc(C(=O)O)c1C/N=c1\c(O)c(O)c1=N
[2]
  pIC50: < 4.00
[3]
  pIC50: < 4.00
Glutamate NMDA receptor [4]
  pIC50: 4.12
[6]
  pIC50: 3.22

## CCn1oc(C(=O)O)c(CC(N)C(=O)O)c1=O (centres undefined)
[1]
  pEC50: < 3.30
[2]
  pIC50: < 4.00
[3]
  pIC50: < 4.00
Glutamate NMDA receptor [4]
  pIC50: < 4.00

## CCCOc1noc(C(=O)O)c1CC(N)C(=O)O (centres undefined)
[1]
  pEC50: 4.10
[2]
  pIC50: 4.85
[3]
  pIC50: < 4.00
Glutamate NMDA receptor [4]
  pIC50: < 4.00

## CCOc1noc(-c2nn[nH]n2)c1CC(N)C(=O)O (centres undefined)
[1]
  pEC50: 2.70
[2]
  pIC50: < 4.00
[3]
  pIC50: < 4.00
Glutamate NMDA receptor [4]
  pIC50: < 4.00
